Measured values: PMC7004521 (Cancer Science, 2019)

Columns and labels:
Plasma pharmacokinetics = type: in vivo, human
Method in brief: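 Capsules (100–600 mg bid) or tablets (400 mg bid) were given orally. In escalation, plasma was drawn pre-dose and at 0.5, 1, 2, 4, 6 and 8 h on cycle 1 days 1 and 15, plus pre-dose on C1D2, C1D16, C2D1 and C3D1. In expansion, non-NSCLC patients had the C1D15 profile plus pre-dose samples. Analysis was validated LC-MS/MS (LLOQ 1 ng/mL) with noncompartmental parameters.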

[1] = End of treatment / discontinuation reasons; type: in vivo, human; conditions: dose‐expansion part, six of 38 patients
[2] = Dose-limiting toxicities, MTD and RP2D determination; type: in vivo, human
c‐MET phosphorylation = conditions: read-out: EC90 (90% inhibition of c‐MET phosphorylation); total concentration; c‐MET‐dependent mouse tumor models; cited from earlier work

Q: For `CNC(=O)c1ccc(-c2cnc3ncc(Cc4ccc5ncccc5c4)n3n2)cc1F` [capmatinib], which “drug accumulation following multiple doses” value (Plasma pharmacokinetics; 400 mg bid tablets) is on record?
A: Its value is “Limited drug accumulation”.

Q: What about the “Racc (accumulation ratio), Mean (SD)” value (Plasma pharmacokinetics; Cycle 1 Day 15, 100 mg bid n=3) of the same molecule?
A: Its value is 1.54 (0.786).

Q: What about the “Racc (accumulation ratio), Mean (SD)” value (Plasma pharmacokinetics; Cycle 1 Day 15, 200 mg bid n=5) of the same molecule?
A: Its value is 1.36 (0.869).

Q: And the “Racc (accumulation ratio), Mean (SD)” value (Plasma pharmacokinetics; Cycle 1 Day 15, 250 mg bid n=3)?
A: Its value is 1.08 (0.443).

Q: What about the “Racc (accumulation ratio), Mean (SD)” value (Plasma pharmacokinetics; Cycle 1 Day 15, 350 mg bid n=3) of the same molecule?
A: Its value is 1.38 (0.614).

Q: And the “Racc (accumulation ratio), Mean (SD)” value (Plasma pharmacokinetics; Cycle 1 Day 15, 400 mg bid tablet n=5)?
A: The value was 1.09 (0.408).

Q: What about the “Racc (accumulation ratio), Mean (SD)” value (Plasma pharmacokinetics; Cycle 1 Day 15, 450 mg bid n=5) of the same molecule?
A: Its value is 2.36 (1.75).

Q: And the “Racc (accumulation ratio), Mean (SD)” value (Plasma pharmacokinetics; Cycle 1 Day 15, 600 mg bid n=15)?
A: The value was 2.07 (0.848).

Q: And the “drug accumulation ratio following multiple doses” value (Plasma pharmacokinetics; capsules)?
A: The value was “one‐ to twofold”.

Q: And the “drug accumulation following multiple doses” value (Plasma pharmacokinetics; capsules 450 and 600 mg bid)?
A: Its value is “ca. twofold”.

Q: And the “dose proportionality of steady‐state AUCtau and Cmax” value (Plasma pharmacokinetics; capsules, 100 to 600 mg bid)?
A: Its value is “generally dose proportional”.

Q: What about the “mean exposure, tablet 400 mg bid versus capsules 600 mg bid” value (Plasma pharmacokinetics; steady state) of the same molecule?
A: Its value is “comparable mean exposure”.

Q: What about the “Cmax, Mean (SD)” value (Plasma pharmacokinetics; steady state, Cycle 1 Day 15, 200 mg bid n=5) of the same molecule?
A: Its value is 2500 (856) ng/mL.

Q: And the “Tmax, Median” value (Plasma pharmacokinetics; steady state, Cycle 1 Day 15, 250 mg bid n=3)?
A: Its value is 1.00 h.

Q: And the “Tmax, Median” value (Plasma pharmacokinetics; steady state, Cycle 1 Day 15, 400 mg bid tablet n=8)?
A: Its value is 2.02 h.

Q: And the “patients discontinued as a result of AE” value [1]?
A: Its value is 16%.

Q: And the “posterior probability of excessive toxicity (BLRM)” value ([2]; 600 mg bid dose level, dose‐escalation phase)?
A: Its value is 20.1%.

Q: And the MTD ([2]; up to 600 mg bid capsules)?
A: Its MTD is “not reached”.

Q: And the EC90 (c‐MET phosphorylation)?
A: The EC90 was about 71 nM.
